Source: ChEMBL document CHEMBL3632498, “Identification of small molecule inhibitors of the STAT3 signaling pathway: Insights into their structural features and mode of action” (Bioorg Med Chem Lett, 2015)
Active and inactive are the calls of the source. No cut-off for these calls is given here.

Legend:
[1] = target: Signal transducer and activator of transcription 3 (Homo sapiens) (UniProt P40763); experiment: Binding to STAT3 in human MCF10A cells transformed with H-ras at 5 to 30 uM after 24 hrs using HRP-streptavidin by Western blot analysis; conditions: MCF-10A
[2] = target: Signal transducer and activator of transcription 3 (Homo sapiens) (UniProt P40763); experiment: Inhibition of STAT3 transcriptional activity in human oncostatin M-stimulated HeLa cells at 10 uM after 24 hrs by luciferase reporter gene assay; format: cell-based
Method in brief: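 HeLa cells carrying a STAT3-luciferase reporter pretreated with DMSO or compound (10 µM) for 24 h, stimulated with oncostatin M 10 ng/mL for 5 h, then luciferase reporter activity measured.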

[3] = target: Signal transducer and activator of transcription 3 (Homo sapiens) (UniProt P40763); experiment: Inhibition of STAT3 phosphorylation in human MCF10A cells transformed with H-ras at 5 to 10 uM after 24 hrs by Western blot analysis; format: cell-based; conditions: MCF-10A
Method in brief: (§1)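 Immunoblot of STAT3 phosphorylation in MCF10A-ras cells after 24 h treatment at 5 and 10 µM (analogs at 10 µM). In a thiol-reducing arm, cells got 0.5 mM DTT for 1 h before 10 µM compound for 24 h.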

[4] = target: T1, Signal transducer and activator of transcription 1-alpha/beta (Homo sapiens) (UniProt P42224); experiment: Inhibition of STAT1 phosphorylation in human MCF10A cells transformed with H-ras at 1 to 10 uM after 24 hrs by Western blot analysis; format: cell-based; conditions: MCF-10A
T1 sequence (whole entry): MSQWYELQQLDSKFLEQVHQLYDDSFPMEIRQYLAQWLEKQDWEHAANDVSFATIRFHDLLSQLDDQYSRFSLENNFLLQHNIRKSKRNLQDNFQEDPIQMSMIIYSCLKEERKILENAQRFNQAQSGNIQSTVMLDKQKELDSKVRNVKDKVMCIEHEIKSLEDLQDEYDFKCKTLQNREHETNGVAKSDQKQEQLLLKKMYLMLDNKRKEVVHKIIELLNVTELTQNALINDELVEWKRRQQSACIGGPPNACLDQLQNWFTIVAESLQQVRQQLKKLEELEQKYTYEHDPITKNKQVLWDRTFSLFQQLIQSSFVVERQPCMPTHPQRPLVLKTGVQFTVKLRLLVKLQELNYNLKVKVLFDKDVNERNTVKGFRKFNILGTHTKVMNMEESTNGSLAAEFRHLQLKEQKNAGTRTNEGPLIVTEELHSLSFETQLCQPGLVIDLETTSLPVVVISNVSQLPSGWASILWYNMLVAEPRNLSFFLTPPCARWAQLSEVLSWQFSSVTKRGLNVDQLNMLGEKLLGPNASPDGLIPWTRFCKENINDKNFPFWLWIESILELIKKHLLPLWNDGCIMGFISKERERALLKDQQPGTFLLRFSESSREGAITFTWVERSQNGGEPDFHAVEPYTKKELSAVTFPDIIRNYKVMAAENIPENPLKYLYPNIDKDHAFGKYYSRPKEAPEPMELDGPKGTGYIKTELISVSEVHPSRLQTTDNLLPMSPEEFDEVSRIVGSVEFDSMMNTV
Method in brief: (§2)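 MCF10A-ras cells treated at the indicated concentrations for 24 h; lysates immunoblotted for p-STAT3, total STAT3 and p-STAT1.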

[5] = Cytotoxicity against wild type human MCF10A cells at 2 uM after 24 hrs; format: cell-based; conditions: mcf-10a
Method in brief: (§3)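 MCF10A and MCF10A-ras cells exposed to each inhibitor for 24 h, then cytotoxicity measured.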

[6] = tested on: MDA-MB-231; experiment: Cytotoxicity against human MDA-MB-231 cells at 1 to 5 uM after 24 hrs; format: functional, cell-based
Method in brief: (§4)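 MCF7 and MDA-MB-231 breast cancer cells treated at the indicated concentrations for 24 h; viability then assessed.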

[7] = target: Signal transducer and activator of transcription 3 (Homo sapiens) (UniProt P40763); experiment: Inhibition of STAT3 phosphorylation in human MCF10A cells transformed with H-ras at 1 to 10 uM after 24 hrs by Western blot analysis; format: cell-based; conditions: MCF-10A
Method in brief: as §2

[8] = tested on: MCF7; experiment: Cytotoxicity against human MCF7 cells at 1 to 5 uM after 24 hrs; format: functional, cell-based
Method in brief: as §4

[9] = tested on: MCF-10A; experiment: Cytotoxicity against human MCF10A cells transformed with H-ras at 2 uM after 24 hrs; format: functional, cell-based
Method in brief: as §3

[10] = target: Signal transducer and activator of transcription 3 (Homo sapiens) (UniProt P40763); experiment: Inhibition of STAT3 phosphorylation in human MCF10A cells transformed with H-ras at 10 uM after 24 hrs by Western blot analysis; format: cell-based; conditions: MCF-10A
Method in brief: as §1

Sequence of Signal transducer and activator of transcription 3 (Homo sapiens) (P40763 whole entry): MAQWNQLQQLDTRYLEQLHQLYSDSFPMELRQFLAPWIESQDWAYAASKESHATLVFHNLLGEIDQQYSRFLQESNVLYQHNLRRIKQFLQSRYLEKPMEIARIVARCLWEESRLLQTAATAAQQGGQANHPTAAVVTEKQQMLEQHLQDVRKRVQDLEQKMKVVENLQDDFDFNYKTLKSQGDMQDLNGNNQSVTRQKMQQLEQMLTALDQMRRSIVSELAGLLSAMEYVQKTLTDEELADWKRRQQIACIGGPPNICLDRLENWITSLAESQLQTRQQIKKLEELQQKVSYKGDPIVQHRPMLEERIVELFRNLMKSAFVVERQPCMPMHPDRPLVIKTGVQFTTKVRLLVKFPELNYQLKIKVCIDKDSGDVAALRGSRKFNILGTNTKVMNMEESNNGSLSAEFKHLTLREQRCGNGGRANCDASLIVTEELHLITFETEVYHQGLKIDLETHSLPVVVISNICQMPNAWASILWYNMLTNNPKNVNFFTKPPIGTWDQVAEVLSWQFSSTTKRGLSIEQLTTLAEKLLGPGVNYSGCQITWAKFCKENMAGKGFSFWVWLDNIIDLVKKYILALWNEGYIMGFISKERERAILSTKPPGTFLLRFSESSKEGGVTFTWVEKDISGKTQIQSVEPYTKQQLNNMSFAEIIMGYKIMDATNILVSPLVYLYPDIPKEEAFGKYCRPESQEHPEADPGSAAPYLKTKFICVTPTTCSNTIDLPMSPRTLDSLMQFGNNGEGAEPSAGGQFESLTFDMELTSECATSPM

C=C(C(=O)c1ccc2c(c1OC)C=CC(C)(C)O2)c1ccc(OC/C=C/CNC(=O)CCCC[C@@H]2SC[C@@H]3NC(=O)N[C@@H]32)c(OC)c1
binding [1]: Active

C=C(c1ccc(OC)c(OC)c1)C(O)c1ccc2c(c1OC)C=CC(C)(C)O2 (centres undefined)
inhibition [2]: inactive

C=C(C(=O)c1ccc2c(c1OC)C=CC(C)(C)O2)c1ccc(OC)c(OC)c1
inhibition [2]: Active
inhibition [3]: Active
inhibition [4]: inactive
Activity [5]: Non-toxic
Activity [6]: Active
inhibition [7]: Active
Activity [8]: Active
Activity [9]: Active

COc1ccc(C(C)C(=O)c2ccc3c(c2OC)C=CC(C)(C)O3)cc1OC (centres undefined)
inhibition [10]: inactive
inhibition [2]: inactive

COc1ccc(CC(=O)c2ccc3c(c2OC)C=CC(C)(C)O3)cc1OC
inhibition [10]: inactive
inhibition [2]: inactive
